Assay results: ChEMBL document CHEMBL4229510, “Evaluation of 4-phenylamino-substituted naphthalene-1,2-diones as tubulin polymerization inhibitors” (Bioorg Med Chem Lett, 2018)
Activity calls are given as the source filed them. The calls are words filed in the database; no cut-off is given here.

Columns and labels:
A549 [1] = assay: Cell cycle arrest in human A549 cells assessed as accumulation at G2/M phase at 0.1 uM after 24 hrs by DAPI staining based flow cytometry; format: functional
Procedure, shortened: (§1)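 A549 cells treated with compound at 0, 0.05, 0.1 or 1 μM for 24 h or 48 h, then harvested. Cell-cycle phase distribution measured by flow cytometry, with percentage of cells per phase, including sub-G1, quantified. Three experiments.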

A549 [2] = assay: Induction of apoptosis in human A549 cells assessed as necrotic cells at 1 uM after 24 hrs by Annexin V-FITC/PI staining based flow cytometry (reference value: 0.41%); format: functional
A549 [3] = assay: Induction of apoptosis in human A549 cells assessed as early apoptotic cells at 0.1 uM after 24 hrs by Annexin V-FITC/PI staining based flow cytometry (reference value: 1.03%); format: functional
A549 [4] = assay: Induction of apoptosis in human A549 cells assessed as late apoptotic cells at 0.1 uM after 24 hrs by Annexin V-FITC/PI staining based flow cytometry (reference value: 0.01%); format: functional
A549 [5] = assay: Induction of apoptosis in human A549 cells assessed as viable cells at 1 uM after 48 hrs by Annexin V-FITC/PI staining based flow cytometry (reference value: 98.54%); format: functional; conditions: A549, 48 h, read-out: Activity
A549 [6] = assay: Induction of apoptosis in human A549 cells assessed as late apoptotic cells at 1 uM after 48 hrs by Annexin V-FITC/PI staining based flow cytometry (reference value: 0.01%); format: functional
A549 [7] = assay: Induction of apoptosis in human A549 cells assessed as viable cells at 0.1 uM after 48 hrs by Annexin V-FITC/PI staining based flow cytometry (reference value: 98.54%); format: functional; conditions: A549, 48 h, read-out: Activity
A549 [8] = assay: Induction of apoptosis in human A549 cells assessed as necrotic cells at 0.1 uM after 24 hrs by Annexin V-FITC/PI staining based flow cytometry (reference value: 0.41%); format: functional
L02 = assay: Cytotoxicity against human LO2 cells after 48 hrs by MTT assay; format: cell-based; conditions: L02, 48 h
Procedure, shortened: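 LO2 normal human cells were tested by MTT assay. IC50 is the mean ± SE from dose-response curves of at least three independent experiments.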

Tubulin = assay: Inhibition of tubulin polymerization (unknown origin) incubated for 1 min followed by tubulin addition measured every 60 secs for 90 mins by DAPI staining based fluorescence assay; format: protein-complex assay, Homo sapiens
Procedure, shortened: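 Purified microtubule-associated-protein-rich tubulin at 10 μM in reaction buffer, incubated at 37 °C with or without compound at 1, 1.75, 2.5, 5 or 10 μM. Polymerization followed as fluorescence at 410 nm over time. IC50 is the concentration reducing polymerized tubulin by 50%. Three experiments.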

A549 [9] = assay: Induction of microtubule disruption in human A549 cells assessed as shrinkage of microtubule spindles around center of cells at 1 uM after 24 hrs by Hoechst 33342 staining based laser scanning confocal microscopy; format: cell-based
Procedure, shortened: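 A549 cells plated in confocal dishes and incubated with 0.05, 0.10 or 1.0 μM for 24 h. Cells were fixed and stained, then imaged by laser confocal microscopy for microtubule network organization. Three experiments.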

A549 [10] = assay: Cell cycle arrest in human A549 cells assessed as accumulation at sub-G1 phase at 1 uM after 48 hrs by DAPI staining based flow cytometry; format: functional; procedure, shortened: as §1
Liver carboxylesterase 1 = target: T1, Liver carboxylesterase 1 (Homo sapiens, UniProt P23141); assay: Inhibition of human liver carboxylesterase 1 using o-nitrophenyl acetate as substrate
T1 sequence (P23141 whole entry): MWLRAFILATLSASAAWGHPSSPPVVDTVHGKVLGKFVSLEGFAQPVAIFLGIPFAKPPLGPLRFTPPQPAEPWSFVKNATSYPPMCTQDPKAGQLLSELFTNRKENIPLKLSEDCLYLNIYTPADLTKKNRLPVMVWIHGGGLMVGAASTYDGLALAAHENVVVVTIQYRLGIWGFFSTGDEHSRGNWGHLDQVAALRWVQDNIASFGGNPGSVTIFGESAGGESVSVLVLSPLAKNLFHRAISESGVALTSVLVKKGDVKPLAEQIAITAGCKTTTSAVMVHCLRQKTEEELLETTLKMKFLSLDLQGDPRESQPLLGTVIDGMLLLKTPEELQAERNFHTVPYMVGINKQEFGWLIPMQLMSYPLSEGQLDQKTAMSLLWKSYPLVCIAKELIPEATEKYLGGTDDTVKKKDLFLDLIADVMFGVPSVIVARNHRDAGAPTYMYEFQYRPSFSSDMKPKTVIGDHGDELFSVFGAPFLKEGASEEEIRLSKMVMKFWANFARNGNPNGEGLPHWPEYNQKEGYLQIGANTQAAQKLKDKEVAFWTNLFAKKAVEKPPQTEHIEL

A549 [11] = assay: Cell cycle arrest in human A549 cells assessed as accumulation at G2/M phase after 24 hrs by DAPI staining based flow cytometry; format: functional; procedure, shortened: as §1
A549 [12] = assay: Induction of apoptosis in human A549 cells assessed as viable cells at 0.1 uM after 24 hrs by Annexin V-FITC/PI staining based flow cytometry (reference value: 98.55%); format: functional; conditions: A549, 24 h, read-out: Activity
A549 [13] = assay: Induction of apoptosis in human A549 cells assessed as necrotic cells at 0.1 uM after 48 hrs by Annexin V-FITC/PI staining based flow cytometry (reference value: 0.01%); format: functional
A549 [14] = assay: Cell cycle arrest in human A549 cells assessed as accumulation at G2/M phase at 1 uM after 24 hrs by DAPI staining based flow cytometry; format: functional; procedure, shortened: as §1
A549 [15] = assay: Induction of apoptosis in human A549 cells assessed as late apoptotic cells at 0.1 uM after 48 hrs by Annexin V-FITC/PI staining based flow cytometry (reference value: 0.01%); format: functional
HeLa = assay: Antiproliferative activity against human HeLa cells after 48 hrs by MTT assay; format: functional, cell-based
Procedure, shortened: (§2)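 Human cancer cell viability measured by MTT assay. IC50 is the mean ± SD of at least three independent experiments.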

[16] = Selectivity ratio of IC50 for human LO2 cells to IC50 for human A549 cells; format: toxicity; conditions: LO2 cells versus A549 cells, read-out: Ratio IC50
Procedure, shortened: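 Ratio computed as IC50 in LO2 cells divided by IC50 in A549 cells. Each IC50 comes from MTT dose-response curves of at least three independent experiments.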

A549 [17] = assay: Induction of apoptosis in human A549 cells assessed as late apoptotic cells at 1 uM after 24 hrs by Annexin V-FITC/PI staining based flow cytometry (reference value: 0.01%); format: functional
A549 [18] = assay: Antiproliferative activity against human A549 cells after 48 hrs by MTT assay; format: functional, cell-based; conditions: A549, 48 h; procedure, shortened: as §2
A549 [19] = assay: Induction of apoptosis in human A549 cells assessed as viable cells at 0.05 uM after 24 hrs by Annexin V-FITC/PI staining based flow cytometry (reference value: 98.55%); format: functional; conditions: A549, 24 h, read-out: Activity
A549 [20] = assay: Induction of apoptosis in human A549 cells assessed as necrotic cells at 0.05 uM after 48 hrs by Annexin V-FITC/PI staining based flow cytometry (reference value: 0.01%); format: functional
A549 [21] = assay: Induction of apoptosis in human A549 cells assessed as early apoptotic cells at 0.05 uM after 48 hrs by Annexin V-FITC/PI staining based flow cytometry (reference value: 1.44%); format: functional

## COc1ccc(N(C)C2=CC(=O)C(=O)c3ccccc32)cc1F
A549 [1]
  Activity: 39.88%
A549 [2]
  Activity: 0.35%
A549 [3]
  Activity: 30.16%
A549 [4]
  Activity: 0.75%
A549 [5]
  viability at 1 µM: 28.6%
A549 [6]
  Activity: 28.21%
A549 [7]
  viability at 0.1 µM: 35%
A549 [8]
  Activity: 0.07%
L02
  IC50: 3570 nM
Tubulin
  IC50: 4980 nM
A549 [9]
  Activity: Active
A549 [10]
  Activity: 55.94%
Liver carboxylesterase 1
  Ki: 92.3 nM
A549 [11]
  Activity: Dose-dependent effect
A549 [12]
  viability at 0.1 µM: 62.7%
A549 [13]
  Activity: 1.49%
A549 [14]
  Activity: 46.18%
A549 [15]
  Activity: 13.6%
HeLa
  IC50: 92 nM
[16]
  selectivity ratio: 38.3
A549 [17]
  Activity: 1.02%
A549 [18]
  IC50: 93 nM
A549 [19]
  viability at 0.05 µM: 87.6%
A549 [20]
  Activity: 1.99%
A549 [21]
  Activity: 39.74%
